Source: ChEMBL document CHEMBL1158572, “Dolabellane-type diterpenoids with antiprotozoan activity from a southwestern Caribbean gorgonian octocoral of the genus Eunicea” (J Nat Prod, 2010)
The source made the active and inactive calls. The calls are words filed in the database; no cut-off is given here.

Experiments:
[1] = tested on: Plasmodium falciparum; assay: Antimalarial activity against chloroquine-resistant Plasmodium falciparum W2; format: functional, organism-based
[2] = tested on: Mycobacterium tuberculosis; assay: Antimycobacterial activity against Mycobacterium tuberculosis at 6.25 ug/ml by Alamar blue assay; format: functional
Summary of the method: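 Single-concentration screen at 6.25 µg/mL against *M. tuberculosis* growth, read out as percent inhibition.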

[3] = tested on: Hepatitis B virus; assay: Antiviral activity against HBV in human HepG2(2.2.15) cells at 30 mM; format: functional, organism-based
[4] = tested on: NCI-H460; assay: Antiproliferative activity against human NCI-H460 cells after 48 hrs by SRB assay; format: functional, cell-based
Summary of the method: (§1)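 NCI one-dose primary prescreen in a three-line panel (MCF-7 breast, NCI-H460 non-small cell lung, SF-268 CNS). Cytotoxicity was judged against untreated control cells. Antiproliferative activity in this prescreen is required before testing in the 60-cell-line panel.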

[5] = tested on: SF-268; assay: Antiproliferative activity against human SF268 cells after 48 hrs by SRB assay; format: functional, cell-based; summary of the method: as §1
[6] = tested on: MCF7; assay: Antiproliferative activity against human MCF7 cells after 48 hrs by SRB assay; format: functional, cell-based; summary of the method: as §1

Structure (SMILES)	IC50 [1]	inhibition at 6.25 µg/mL [2]	Activity [3]	Activity [4]	Activity [5]	Activity [6]
C/C1=C/C[C@]2(C)CC(=O)C(C(C)C)[C@H]2C/C=C(\C)[C@H](OO)CC1 (relative stereo)	40.9 µM					
C=C1CCC(=O)[C@@H](C)CC[C@@H]2C(=C(C)C)C(=O)C[C@@]2(C)C[C@@H]1OC(C)=O	50 µM					
C=C1CC/C=C(\C)CC[C@@H]2C(=C(C)C)C(=O)C[C@@]2(C)C[C@@H]1O	36.4 µM					
CC1=CC[C@@H](O)[C@]2(C)CC[C@@H]3C(=C(C)C)C(=O)C[C@@]3(C)C[C@@H]12	59.6 µM	≤ 50%				
C/C1=C/C[C@]2(C)C(=O)C=C(C(C)C)[C@H]2CC[C@@]2(C)O[C@@H]2CC1	≥ 100 µM	≤ 50%				
CC(=O)OC/C1=C\C[C@]2(C)CC(=O)C(=C(C)C)[C@H]2CC[C@]2(C)O[C@H]2CC1	30.6 µM					
CC(C)=C1C(=O)C[C@@]2(C)C/C=C(\C)CCC(=O)[C@H](C)CC[C@H]12	13.2 µM	≤ 50%	inactive	inactive	inactive	inactive
CC(C)=C1C(=O)C[C@@]2(C)C[C@H]3O[C@]3(C)CC[C@@H]3O[C@@]3(C)CC[C@H]12	37.7 µM			inactive	inactive	inactive
CC(C)=C1C(=O)C[C@@]2(C)C/C=C(\C)CC[C@@H]3O[C@@]3(C)CC[C@H]12	23.2 µM	≤ 50%		inactive		inactive
CC(C)=C1C(=O)C[C@@]2(C)C/C=C(\C)CC[C@@H](OO)/C(C)=C/C[C@H]12 (relative stereo)	36.4 µM	≤ 50%	inactive			
CC(C)=C1C(=O)C[C@@]2(C)C/C=C(\C)CC/C=C(\C)CC[C@H]12 [DOLABELLANE]	45.5 µM	≤ 50%	inactive	inactive		inactive
C=C1CC[C@@H](O)[C@]2(C)CC[C@@H]3C(=C(C)C)C(=O)C[C@@]3(C)C[C@@H]12		≤ 50%				
C=C1CC[C@@H]2O[C@@]2(C)CC[C@@H]2C(=C(C)C)C(=O)C[C@@]2(C)C[C@@H]1OC(C)=O	36.1 µM					
CC(=O)O[C@H]1C/C(C)=C/C[C@]2(C)CC(=O)C(=C(C)C)[C@H]2CC[C@]2(C)O[C@@H]12	33.3 µM					
C=C1CC/C=C(\C)CC[C@@H]2C(=C(C)C)C(=O)C[C@@]2(C)C[C@@H]1OC(C)=O (relative stereo)	20.3 µM	≤ 50%				
C/C1=C\C[C@]2(C)C(=O)C=C(C(C)C)[C@H]2CC[C@]2(C)O[C@H]2CC1	43 µM					
C/C1=C\C[C@]2(C)CC=C(C(C)(C)O)[C@H]2CC/C(C)=C/CC1 [PALOMINOL]	31.2 µM	≤ 50%	inactive			
C/C1=C/C[C@]2(C)C(=O)C=C(C(C)C)[C@H]2C/C=C(\C)[C@H](OO)CC1 (relative stereo)	9.4 µM	≤ 50%	inactive			
